Consider three compounds from ChEMBL document CHEMBL3244382, “Structural requirements for antileukemic activity among the naturally occurring and semisynthetic maytansinoids” (J Med Chem, 1978).

Values after ≈ are worked out from the molar mass of the structure shown. Active and inactive are the calls of the source.

In one data set the test system is Paracentrotus lividus. Kind of data set: Antimitotic activity against sea urchin eggs assessed as drug level causing inhibition of mitosis. The data set is classed as functional. The following applies: Egg.
The target of another data set is Tubulin (Homo sapiens) (UniProt P68371+Q9H4B7+P0DPH7+P68366+Q13509+Q71U36+P04350+Q3ZCM7+P07437+P68363+Q9BQE3+Q6PEY2+Q13885+Q9BVA1+Q9BUF5). Kind of data set: Inhibition of brain tubulin polymerization (unknown origin) at 37 degC by spectrophotometry.
Data set [1] concerns P388. Description: Antitumor activity against mouse P388 cells allografted in PS mouse assessed as median survival time at 200 ug/kg relative to control. Type of data set: functional. The gist of the method: (§1)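 P388 leukemia (PS) in mice, six mice started per dose group. Read-out is T/C: median survival time of the treated group divided by that of the untreated control group, expressed as a percent. The NIH protocol counts a compound as active when T/C > 125%.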

Data set [2] has as its system Mus musculus. Description: Toxicity in PS mouse allografted with mouse P388 cells assessed as survival at 100 ug/kg after 4 days. The data set is classed as organism-based. The note with it: in vivo, 0.1 mg/kg, 96 h. The gist of the method: (§2)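 PS (P388) leukemic mice, six started per dose group. Toxicity scored as survivors on the toxicity day over the number of mice started. The toxicity day is normally 4 days after the first injection.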

Data set [3] deals with Mus musculus. Description: Toxicity in PS mouse allografted with mouse P388 cells assessed as survival at 400 ug/kg after 4 days. Type of data set: organism-based. The note with it: in vivo, 0.4 mg/kg, 96 h. In a few lines:
as §2

The test system of data set [4] is Mus musculus. Description: Toxicity in PS mouse allografted with mouse P388 cells assessed as survival at 200 ug/kg after 4 days. The following applies: in vivo, 0.2 mg/kg, 96 h. The data set is classed as organism-based. The gist of the method: as §2
Data set [5] deals with Mus musculus. Description: Toxicity in PS mouse allografted with mouse P388 cells assessed as survival at 50 ug/kg after 4 days. Type of data set: organism-based. The following applies: in vivo, 0.05 mg/kg, 96 h. In a few lines: as §2
The test system of the next data set is KB. Description: Cytotoxicity against human KB cells. The note with it: read-out: ED50 (the source's name). Type of data set: functional.
Data set [6] concerns P388. Kind of data set: Antitumor activity against mouse P388 cells allografted in PS mouse assessed as median survival time at 400 ug/kg relative to control. Type of data set: functional. In a few lines:
as §1

Data set [7] relates to Mus musculus. Kind of data set: Toxicity in PS mouse allografted with mouse P388 cells assessed as change in body weight at 100 ug/kg relative to control. The data set is classed as organism-based. The note with it: in vivo, 0.1 mg/kg. In a few lines: (§3)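 P388 (PS) leukemia in mice, 6 mice per dose group. Weight change is the difference in grams between treated and control animals. Survivors are recorded on toxicity day, normally 4 days after the first injection.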

The test system of data set [8] is P388. Kind of data set: Antitumor activity against mouse P388 cells allografted in PS mouse assessed as median survival time at 50 ug/kg relative to control. The data set is classed as functional. The gist of the method:
as §1

Data set [9] deals with Mus musculus. Kind of data set: Toxicity in PS mouse allografted with mouse P388 cells assessed as change in body weight at 200 ug/kg relative to control. Type of data set: organism-based. The following applies: in vivo, 0.2 mg/kg. The gist of the method: as §3
Data set [10] deals with Mus musculus. Description: Toxicity in PS mouse allografted with mouse P388 cells assessed as change in body weight at 50 ug/kg relative to control. Type of data set: organism-based. The note with it: in vivo, 0.05 mg/kg. In a few lines: as §3
Data set [11] deals with Mus musculus. Kind of data set: Toxicity in PS mouse allografted with mouse P388 cells assessed as change in body weight at 400 ug/kg relative to control. Type of data set: organism-based. The following applies: in vivo, 0.4 mg/kg. The gist of the method: as §3
Data set [12] relates to P388. Kind of data set: Antitumor activity against mouse P388 cells allografted in PS mouse assessed as median survival time at 100 ug/kg relative to control. Type of data set: functional. In a few lines: as §1

In general, T/C refers to the ratio of treated to control. Take `CCO[C@]12C[C@H](OC(=O)N1)[C@@H](C)[C@@H]1O[C@@]1(C)[C@@H](OC(=O)[C@H](C)N(C)C(=O)C(C)C)CC(=O)N(C)c1cc(cc(OC)c1Cl)C/C(C)=C/C=C/[C@H]2OC`: the Activity with Paracentrotus lividus was 1 ×10⁻⁷ mol/L; in the data set on Mus musculus [2], “Non-toxic”; with Mus musculus [3] it was “Non-toxic”; in the data set on Mus musculus [4], “Non-toxic”; in the data set with Mus musculus [5], “Non-toxic”; in the data set with Mus musculus [7] it was 3.4 g. The results for the Activity in the data set with Mus musculus [9], in the data set with Mus musculus [10] and in the data set with Mus musculus [11] were 0.3 g, 1.3 g and -0.9 g, respectively. Besides, the inhibition result at Tubulin (Homo sapiens) is “Active”. Besides, the T/C is recorded as 134% with P388 [1], 149% in the data set on P388 [6], 100% with P388 [8] and 109% in the data set on P388 [12]. Also, in the data set on KB, the EC50 is 1.2 ng/mL (≈ 1.6 nM).

Regarding `CCCS[C@]12C[C@H](OC(=O)N1)[C@@H](C)[C@@H]1O[C@@]1(C)[C@@H](OC(=O)[C@H](C)N(C)C(C)=O)CC(=O)N(C)c1cc(cc(OC)c1Cl)C/C(C)=C/C=C/[C@H]2OC`, the Activity in the data set with Paracentrotus lividus was 1 ×10⁻⁸ mol/L; in the data set with Mus musculus [2] it was “Non-toxic”; with Mus musculus [3], “Non-toxic”; with Mus musculus [4], “Non-toxic”; with Mus musculus [5], “Non-toxic”; with Mus musculus [7] it was 2.8 g. Besides, the values for the Activity in the data set on Mus musculus [9], in the data set with Mus musculus [10] and in the data set on Mus musculus [11] were 0.1 g, -1.3 g and -0.7 g, respectively. Moreover, on Tubulin (Homo sapiens), the inhibition result was “Active”. For the same compound, the T/C stood at 114% in the data set on P388 [1], 114% with P388 [6], 111% with P388 [8] and 114% with P388 [12]. Besides, in the data set with KB, the EC50 is 0.18 ng/mL (≈ 0.24 nM).

For `COc1cc2cc(c1Cl)N(C)C(=O)C[C@H](OC(=O)[C@H](C)N(C)C(C)=O)[C@]1(C)O[C@H]1[C@H](C)[C@@H]1C[C@@](OC)(NC(=O)O1)[C@H](OC)/C=C/C=C(\C)C2`, the Activity was 1 ×10⁻⁸ mol/L with Paracentrotus lividus; “Non-toxic” with Mus musculus [2]; “Non-toxic” with Mus musculus [3]; “Non-toxic” in the data set with Mus musculus [4]; “Non-toxic” with Mus musculus [5]; -0.9 g in the data set on Mus musculus [7]. For the same compound, the Activity was -0.7 g in the data set with Mus musculus [9], -2.3 g with Mus musculus [10] and -0.9 g in the data set on Mus musculus [11]. At Tubulin (Homo sapiens), the inhibition entry was “Active”. For the same compound, the T/C with P388 [1] is 93%; with P388 [6] it was 139%; in the data set with P388 [8] it was 101%; in the data set on P388 [12], 104%. Also, the EC50 in the data set on KB worked out at 0.19 ng/mL (≈ 0.269 nM).
